# Screens from PubChem.
# Rows were chosen to be rich in hits. Some 4.9% of all compounds tested hit in one or more screens of this group.
# NF-kB neuron act: raises NF-kB expression in human neuronal cells. NF-kB reporter expression; hits give high values. fold change at 12.5 µM. 190,000 compounds, 1.6% hits. AID 1239; in the data active = fold change above about 3.3
# STAT3 act: STAT3 signaling activation. AID 871. activation (% of control), % at 5.6 µM. U3A cells, IL-6 STAT3-luciferase reporter, luminescence; 100% = signal with IL-6 EC80 alone. 190,000 compounds, 0.91% hits;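 active = activation above the screen-wide mean of compound activation plus 3 SD, cut at about 130% in these data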
#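 Material: human STAT1-deficient U3A cells with stable STAT3-luciferase reporter / Probe or stimulus: IL-6 stimulus at 33 ng/mL final / Schedule: 1 h compound pre-exposure, 6 h IL-6 stimulation, 37 °C / Technique: luminescence / Read-out basis: percent of IL-6-only median luminescence / Control set: IL-6-only high control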
# STAT3 inh-1: reduces IL-6 driven STAT3 reporter signal; AID 862; inhibition, % at 5.5 µM; U3A cells, IL-6 STAT3-luciferase reporter, luminescence; host cell line lacks STAT1; 190,000 compounds, 0.89% hits;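 active = inhibition above the mean inhibition across all screened compounds plus 3 SD, cut at about 44% in these data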
# STAT1 blocker: STAT1 signaling inhibition. NIH 3T3 STAT1-luciferase reporter, IFN-gamma, luminescence. inhibition, % at 5.5 µM. 200,000 compounds, 0.35% hits. AID 920;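 active = inhibition above a set limit, the mean inhibition across all tested compounds plus 3 SD, cut at about 34% in these data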
# APP 5'UTR act: activates APP 5'UTR luciferase reporter; SH-SY5Y APP 5'UTR luciferase reporter, luminescence; zero percent = DMSO vehicle wells; AID 1276; activation, % at 2 µM; 190,000 compounds, 1% hits;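 active = activation above a set limit, based on mean plus 3 SD of controls, cut at about 140% in these data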
# STAT1 act: STAT1 signaling activation; NIH 3T3 STAT1-luciferase reporter, IFN-gamma, luminescence; 100% = IFN-gamma alone, no compound; activation (% of control), % at 5.5 µM; 200,000 compounds, 2.6% hits; AID 932;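 active = activation above the screen-wide mean activation plus 3 SD, cut at about 130% in these data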
# STAT3 inh-2: STAT3 inhibition, confirmation assay | shares compounds with STAT3 inh-1 | U3A cells, IL-6 STAT3 luciferase reporter, luminescence; cell line lacks STAT1 | inhibition, % at 5.7 µM | 1,200 compounds, 45% hits | AID 1265;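 active = inhibition above the hit cutoff computed for the primary STAT3 screen, cut at about 44% in these data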
# NFkB inh 2: NF-kappaB inhibition in STAT3 inhibitor counter-screen | AID 1308 | HEK293T NF-kB luciferase reporter, TNF-alpha induced | shares compounds with STAT3 inh-1 | 1,200 compounds, 36% hits | inhibition, % at 5.7 µM;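 active = inhibition above the mean of solvent-only control wells plus 3 SD, cutoff set per campaign, cut at about 13% in these data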
# STAT1 inh STAT3c: counter-screen for STAT3 inhibitors: STAT1 inhibition. NIH 3T3 STAT1-luciferase reporter, IFN-gamma induced, luminescence. 1,200 compounds, 27% hits. inhibition, % at 5.7 µM. shares compounds with STAT3 inh-1;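 active = inhibition above the mean plus 3 SD of solvent-only control wells, limit set per screening run, cut at about 16% in these data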
# Hits are given with their value; n = inactive; x = no result shown; ! = repeats disagree.
SMILES,NF-kB neuron act,STAT3 act,STAT3 inh-1,STAT1 blocker,APP 5'UTR act,STAT1 act,STAT3 inh-2,NFkB inh 2,STAT1 inh STAT3c
CCCn1c(-c2ccc(OC)cc2)nc2ccccc21,n,n,n,n,n,n,x,x,x
CCOC(=O)N1CCN(C(=O)CCCOc2ccccc2)CC1,n,n,n,n,n,n,x,x,x
COc1cc(/C=C(\C#N)c2ccccn2)ccc1OCc1ccc(Cl)cc1,n,n,n,n,n,n,x,x,x
N#CC1(C#N)CC(C=O)=C(N)C1(C#N)CC(=O)C12CC3CC(CC(C3)C1)C2 (stereo not drawn),n,n,n,n,n,n,x,x,x
O=C(Nc1ccc(Cl)c(S(=O)(=O)N2CCOCC2)c1)c1ccc(OCC2CCCO2)cc1 (stereo not drawn),n,n,54,n,n,n,61,22,n
CCOc1ccccc1CN1CCN(Cc2nc3c(s2)CCCC3)CC1CCO (stereo not drawn),n,n,n,n,n,n,x,x,x
Clc1ccccc1Nc1nnc(-c2ccncc2)s1,4.2,n,60,n,160,131,n,20,n
Cc1cc(C)n(-c2ccc(C(=O)OCC(=O)Nc3ccc(S(=O)(=O)N4CCCCC4)cc3)cc2)n1,n,n,n,n,n,n,x,x,x
CCc1cc(=O)oc2cc3occ(-c4ccc(OC)c(F)c4)c3cc12,n,n,n,n,n,n,x,x,x
CS(=O)(=O)NN1C(=O)c2ccccc2NC1c1c[nH]c2ccccc12 (stereo not drawn),n,n,n,n,n,n,x,x,x
Cc1csc2ncnc(NCCc3ccccn3)c12,n,n,72,35,n,n,75,25,24
COc1ccccc1OCc1ccc(C(=O)Nc2ccc(Cl)cn2)o1,n,n,n,n,n,n,x,x,x
COC(=O)Cc1[nH]n(-c2nc3ccccc3s2)c(=O)c1C(C)=Nc1ccc(C)cc1,n,n,100.4,n,n,n,67.7,63.6,n
CCc1cccc(CC)c1NC(=S)Nc1ccccc1,n,n,n,n,n,n,x,x,x
c1ccc(-c2cnc(-c3ccccc3)nc2)cc1,9.4,n,54,n,n,n,n,n,n
Cc1cc(C(=O)COc2cccnc2[N+](=O)[O-])c(C)n1-c1ccccc1,n,n,59.9,n,n,n,n,n,n
Cc1nn2cc(-c3ncc(C(F)(F)F)cc3Cl)cnc2c1Br,n,n,47,n,505,129,47,n,n
O=C(Cn1cnc2ccccc21)Nc1ccc(SC(F)F)cc1,n,n,73,n,n,n,65,21,n
COc1ccc(C(=O)NCCC2=CCCCC2)cc1,3.4,n,52,n,154,138,n,n,n
Cc1cc(Nc2ccccc2)n(-c2ccc(C(=O)O)cc2)n1,n,n,n,n,n,n,x,x,x
CCC(=O)Nc1ccc(C(=O)N/N=C/c2ccccc2[N+](=O)[O-])cc1,n,n,n,n,n,n,x,x,x
O=C(Nc1ccncc1)c1ccc(-c2ccccc2)cc1,n,n,82,n,n,n,77,n,n
O=C(CSc1ccc(-c2ccccn2)nn1)c1ccccc1,n,n,n,n,n,n,x,x,x
O=C(COC(=O)c1n[nH]c2ccccc12)NC(=O)NC1CCCC1,n,n,n,n,n,n,x,x,x
Cc1cc(C)n(-c2ccc(C(=O)Nc3cccc(S(=O)(=O)N4CCCC4)c3)cc2)n1,n,n,44,n,n,n,n,n,n
SMILES,NF-kB neuron act,STAT3 act,STAT3 inh-1,STAT1 blocker,APP 5'UTR act,STAT1 act,STAT3 inh-2,NFkB inh 2,STAT1 inh STAT3c
O=S(=O)(NC(=NCc1ccccc1)c1ccc(F)cc1)c1ccc(Cl)cc1,n,n,n,n,n,n,x,x,x
Oc1ccccc1Nc1nc(NCC2CCCO2)c2ccccc2n1 (stereo not drawn),n,n,50,n,n,n,n,n,n
CCOC(=O)N1CCN(c2nc3ccccc3nc2C(C#N)S(=O)(=O)c2ccc(C)cc2)CC1 (stereo not drawn),n,n,n,n,n,n,x,x,x
CC(NC(=O)Cc1ccccc1)c1cc2c(cc1Br)OCCCO2 (stereo not drawn),n,n,n,n,n,n,x,x,x
COc1cccc(C=Nc2ccc3c(c2)OCCO3)c1O,n,n,49,n,n,n,n,n,n
O=c1c2sccc2nc(SCc2ccc([N+](=O)[O-])cc2)n1Cc1ccccn1,n,n,n,n,n,n,x,x,x
COc1ccc(C(=O)c2ccc(N(C)C)cc2)c(OC)c1,n,n,n,n,n,n,x,x,x
Cc1cc(C)n(C(=O)COc2ccc([N+](=O)[O-])cc2)n1,n,n,n,n,n,n,x,x,x
Cc1ccc(-c2nc(NC(=O)c3nn(C)cc3[N+](=O)[O-])sc2C)cc1C,n,n,49,n,n,n,n,17,n
Cn1c(N2CCOCC2)nc(-c2ccccc2)c1-c1ccccc1,n,n,n,n,n,n,x,x,x
CN(C)C(=O)CSc1nnc(Cc2ccccc2)n1CC1CCCO1 (stereo not drawn),n,n,n,n,n,n,x,x,x
CCOC(=O)c1c(C)n(C)c2ccc(OC)c([N+](=O)[O-])c12,n,n,n,n,n,n,x,x,x
CCN(C(=O)COC(=O)c1ccc2[nH]c3c(c2c1)CCCC3)C1CCS(=O)(=O)C1 (stereo not drawn),n,n,n,n,n,n,x,x,x
O=C(CSC(=S)N1CCCCC1)c1ccccc1,3.3,n,65,n,242,n,n,n,n
Cc1ccc(-c2cc(C(=O)NCCCN3CCOCC3)no2)cc1,n,n,56,n,n,n,n,n,n
COc1cc(C(=O)N2CCN(c3ncnc4sc(C)c(C)c34)CC2)cc(OC)c1OC,n,n,52,37,n,n,45,17,31
N#Cc1c(/N=C/c2cc(Br)cs2)sc2c1CCC2,x,n,n,n,n,n,x,x,x
N/C(=N\OC(=O)COc1ccccc1)c1ccc(Cl)cc1,n,n,n,n,n,n,x,x,x
Cc1cccc(-c2nc3cc(NC(=O)C4CCCO4)ccc3o2)c1 (stereo not drawn),4.7,n,72,n,138,130,46,n,n
CNC(=S)NC(CC(=O)OC)c1ccc2c(c1)OCO2 (stereo not drawn),n,n,n,n,n,n,x,x,x
CC(C)C(=O)Nc1ccc(-c2nc3cccnc3o2)cc1,n,n,48,n,151,147,n,n,n
